PGC1a acetyl inh – PGC1a acetylation modulation, inhibitor mode. U2OS PGC1a acetylation, AlphaScreen anti-acetyl-lysine; with virally co-expressed GCN5 acetyltransferase. inhibition, % at 15.6 µM. actives 0.17% (n = 350,000). AID 651687;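 active means every replicate shows inhibition of at least 40%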;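 further: 0% = neutral control wells and 100% = positive control wells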
C2C12 statin – suppression of simvastatin myotoxicity. rescue of ATP level, % at 7.49 µM. AID 602340. actives 0.78% (n = 330,000). C2C12 myotubes + simvastatin, ATP luminescence, 48 h; scaled: DMSO 0, geranylgeraniol control 100;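 active means mean ATP rescue above about 67%, or every replicate alone reaching that limit, limit read from the data, passing the limit was not always enough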;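 further: myotubes were challenged with 10 µM simvastatin during compound exposure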
Ecoli rRNA inh – selective bacterial rRNA inhibition in E. coli; actives 1.6% (n = 350,000); GFP signal change (wild-type ribosome), % (no concentration beside the values); E. coli WT GFP vs humanized-ribosome RFP mutants, fluorescence, 24 h; active compounds read low; DMSO median 0, no signal -100; AID 720706;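 active means significant combined selectivity score with lowered wild-type GFP, culture density cut under 30%, mutant RFP and density less affected; inactive means any of these conditions unmet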
Cneo AK release – causes C. neoformans cell lysis; adenylate kinase release luminescence, 4 h; normalised: neutral wells 0, clomiphene wells 100; lysis activity, % at 15 µM; actives 0.2% (n = 360,000); AID 651654;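 active means mean lysis activity across replicates of at least 80%, whatever share of replicates individually reach that level; inactive means mean lysis activity below 80%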
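Schedule: static 4 h at 37 °C with compound, 1 h detection; system: C. neoformans cells; benchmarks: Clomiphene as positive control; buffer or medium: fresh YPD medium; measure: luminescence rise reflecting yeast cell lysis; measured by: luminescent adenylate kinase detection reagent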
SIRT5 inh – inhibitors of human sirtuin-5 desuccinylase; Q9NXA8; Purified SirT5, succinyl-peptide AMC, trypsin-coupled fluorescence; inhibition, % at 15 µM; actives 1.1% (n = 330,000); in the data active means inhibition above about 15%
Target sequence (Q9NXA8 whole entry, looked up): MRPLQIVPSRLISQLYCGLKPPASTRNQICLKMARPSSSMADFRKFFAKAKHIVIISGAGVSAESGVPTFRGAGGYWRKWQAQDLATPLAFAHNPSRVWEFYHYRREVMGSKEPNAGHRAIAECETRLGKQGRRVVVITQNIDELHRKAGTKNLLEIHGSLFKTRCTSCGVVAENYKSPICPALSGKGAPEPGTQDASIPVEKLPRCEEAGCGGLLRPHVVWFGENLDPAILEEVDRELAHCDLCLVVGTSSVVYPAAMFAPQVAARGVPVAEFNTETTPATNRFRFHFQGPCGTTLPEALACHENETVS
S100A4 MyoIIA – inhibitors of human S100A4 binding to myosin IIA peptide | S100A4/TAMRA-MyoIIA peptide fluorescence polarization | inhibition, % at 10.7 µM | actives 0.14% (n = 360,000) | AID 652163;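 active means mean inhibition of at least 70% across replicates, with every replicate also reaching that level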
Target sequence (P26447 whole entry, looked up): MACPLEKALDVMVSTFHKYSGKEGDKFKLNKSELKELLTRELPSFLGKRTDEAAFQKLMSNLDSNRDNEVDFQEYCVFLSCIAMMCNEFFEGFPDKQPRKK
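Assay system: human S100A4 monomer with TAMRA-labelled myosin IIA peptide / Buffer or medium: Calcium-containing HEPES buffer, pH 7.2 / Reagent: TAMRA-labelled myosin IIA heavy-chain peptide probe, 5 nM / Compound: one dose per compound / Timing: polarization read 5 min after assay mix addition, stable 5–60 min / Benchmarks: neutral control DMSO, positive control TFP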
An asterisk follows results filed as active; ! = a repeat was not active. An excerpt weighted towards active compounds, which were near 3% of everything screened.

How did Cc1ccc(N2CC(C(=O)Nc3ccc(S(=O)(=O)Nc4nccs4)cc3)CC2=O)cc1C (centres undefined) do in these assays?
C2C12 statin: -2; Ecoli rRNA inh: 7; Cneo AK release: -2; SIRT5 inh: 18*; S100A4 MyoIIA: 2

Results for C[C@@H]1CCCCO[C@@H](CN(C)C(=O)Nc2ccc(C(F)(F)F)cc2)[C@H](C)CN([C@H](C)CO)C(=O)c2cc(NS(=O)(=O)c3cccs3)ccc2O1 ?
PGC1a acetyl inh: 12; C2C12 statin: 40; Ecoli rRNA inh: 5; Cneo AK release: 2; SIRT5 inh: 0; S100A4 MyoIIA: -7

What do the screens show for `CCOc1ccc(/C=N/NC(=S)NC2CC3CC2C2C=CCC32)cc1` (centres undefined)?
PGC1a acetyl inh: 12; Ecoli rRNA inh: -4; Cneo AK release: 2; SIRT5 inh: 0; S100A4 MyoIIA: 8

What do the screens show for `Cc1ccc(C2=NS(=O)(=O)N(C)C(C(=O)Nc3cc(C)n(CC(=O)N4CCC(C)CC4)n3)=C2)cc1`?
PGC1a acetyl inh: 11; C2C12 statin: 10; Ecoli rRNA inh: -29*; Cneo AK release: -9; SIRT5 inh: 2; S100A4 MyoIIA: 0

What do the screens show for `COc1cccc(/C=N\NC(=O)Cn2nnc3ccccc32)c1O`?
PGC1a acetyl inh: -1; Ecoli rRNA inh: -20*; SIRT5 inh: -1; S100A4 MyoIIA: 5

How did Cc1c(Cc2ccc3c(c2)OCO3)sc(NC(=O)C2CC2)c1C(N)=O do in these assays?
PGC1a acetyl inh: -10; Ecoli rRNA inh: -27*; Cneo AK release: -3; SIRT5 inh: 6; S100A4 MyoIIA: -1

Results for O=C(NNC(=S)NC(=O)c1cccs1)c1cccnc1 ?
Ecoli rRNA inh: -34; SIRT5 inh: 17*; S100A4 MyoIIA: -18

What do the screens show for `C[C@H](CO)N1C[C@H](C)[C@H](CN(C)C(=O)c2ccccc2F)Oc2ncc(C#Cc3ccccc3)cc2C1=O`?
PGC1a acetyl inh: 13; C2C12 statin: 10; Ecoli rRNA inh: -3; Cneo AK release: 53; SIRT5 inh: 3; S100A4 MyoIIA: 1

How did c1ccc(CNCCCn2cnc3c(OCc4ccccc4)ncnc32)cc1 do in these assays?
PGC1a acetyl inh: -7; C2C12 statin: -2; Ecoli rRNA inh: -4; Cneo AK release: 2; S100A4 MyoIIA: -3

How did COc1ccc2c3c(n(C)c2c1)[C@@H](CO)N(Cc1ccncc1)CC31CN(C(=O)NC(C)C)C1 do in these assays?
PGC1a acetyl inh: -16; Ecoli rRNA inh: 1

How did CC(=O)N(c1nc(/C=C\C(=O)O)cs1)c1ccccc1F do in these assays?
PGC1a acetyl inh: 12; C2C12 statin: 4; Ecoli rRNA inh: 5; Cneo AK release: 3; SIRT5 inh: 17*; S100A4 MyoIIA: -8

What do the screens show for `CCC(=O)N1C[C@H]2[C@@H](c3ccccc31)[C@@H](CO)N2C(=O)CC`?
PGC1a acetyl inh: 12; C2C12 statin: -9; Ecoli rRNA inh: 5; Cneo AK release: -3; SIRT5 inh: -1; S100A4 MyoIIA: 38

How did Cc1cccc(OCCCCc2c(C)n[nH]c2C)c1C do in these assays?
PGC1a acetyl inh: 3; C2C12 statin: 103*; Ecoli rRNA inh: -57; Cneo AK release: 28; SIRT5 inh: -3; S100A4 MyoIIA: 1

Results for CN1c2ccc(Br)cc2[C@@H]2[C@@H](CCN2C(=O)Cc2cccnc2)[C@@H]1CO ?
PGC1a acetyl inh: 3; C2C12 statin: 16; Ecoli rRNA inh: -3; Cneo AK release: 90*; SIRT5 inh: 11; S100A4 MyoIIA: -6

What do the screens show for `O=C(CNC(=O)C1COc2ccccc2O1)N/N=C\c1ccc(Br)cc1` (centres undefined)?
PGC1a acetyl inh: -5; C2C12 statin: 0; Ecoli rRNA inh: -2; Cneo AK release: 1; SIRT5 inh: 23*; S100A4 MyoIIA: 2

What do the screens show for `CC(C)NC(=O)N(C)C[C@H]1Oc2c(NC(=O)C3CCCCC3)cccc2C(=O)N([C@H](C)CO)C[C@H]1C`?
C2C12 statin: -15; Ecoli rRNA inh: 2; Cneo AK release: 114*; SIRT5 inh: 2; S100A4 MyoIIA: -11

Results for CC(=O)N1Cc2cc(C(=O)NCc3cc(F)cc(F)c3)nc(-c3cccc(C4=CCCC4)c3)c2[C@H]1CCO ?
PGC1a acetyl inh: -11; SIRT5 inh: 15*; S100A4 MyoIIA: -3

What do the screens show for `COc1ccc(NC(=O)N(C)C[C@H]2OCCCC[C@H](C)Oc3ccc(NC(=O)C4CCCCC4)cc3C(=O)N([C@@H](C)CO)C[C@@H]2C)cc1`?
PGC1a acetyl inh: 0; Ecoli rRNA inh: -4; Cneo AK release: 90*; SIRT5 inh: 4; S100A4 MyoIIA: -3

How did COc1ccc(C2c3sc(=O)[nH]c3SC3C4CCC(C4)C23)cc1 (centres undefined) do in these assays?
PGC1a acetyl inh: 9; C2C12 statin: 5

Results for C[C@@H]1CN([C@H](C)CO)C(=O)c2cc(C#CC3CC3)cnc2O[C@H]1CN(C)C(=O)c1ccncc1 ?
PGC1a acetyl inh: -4; C2C12 statin: 32; Ecoli rRNA inh: 0

Results for CC(=O)OC(C)=O ?
PGC1a acetyl inh: 2; C2C12 statin: 1; Ecoli rRNA inh: 0; Cneo AK release: 0; S100A4 MyoIIA: 79*

Results for CO[C@H]1CN(C)C(=O)c2ccc(NC(=O)C3CC3)cc2OC[C@H](C)N(C(=O)c2ccncc2)C[C@H]1C ?
PGC1a acetyl inh: -5; C2C12 statin: 1; Ecoli rRNA inh: 3; Cneo AK release: 0; SIRT5 inh: -2; S100A4 MyoIIA: 7

How did CCOC(=O)C1(Cc2cccc(Cl)c2)CCCN(C(=O)c2cccnc2)C1 (centres undefined) do in these assays?
PGC1a acetyl inh: 97*; C2C12 statin: -14; Ecoli rRNA inh: -10; SIRT5 inh: 4; S100A4 MyoIIA: 2

Results for CC(=O)N1[C@@H](CO)[C@H](c2ccc(-c3cccc(F)c3)cc2)[C@@H]1CNC(=O)C1CC1 ?
PGC1a acetyl inh: -1; C2C12 statin: 1; Ecoli rRNA inh: -4; Cneo AK release: 1

How did CO[C@@H]1CN(C)C(=O)c2cc(NC(=O)NC3CCCC3)ccc2OC[C@@H](C)NC[C@@H]1C do in these assays?
Ecoli rRNA inh: 1

What do the screens show for `COc1ccc(S(=O)(=O)N(C)C[C@@H]2OCCCC[C@@H](C)Oc3ccc(NC(=O)NC4CCCCC4)cc3C(=O)N([C@H](C)CO)C[C@@H]2C)cc1`?
PGC1a acetyl inh: 5; Ecoli rRNA inh: 5; Cneo AK release: -1; SIRT5 inh: -2; S100A4 MyoIIA: -3

Assay outcomes deposited in PubChem by Broad Institute.
